Results published in the EternaBench riboswitch data.

Test system: MS2 coat protein
Assay: apparent Kd, MS2 coat protein; higher = weaker binding; RNA-MaP array; tryptophan 2.4 mM where present
How it was run: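 Two titrations, one without ligand and one with constant ligand, were run with SNAP-549-labelled MS2 coat protein from 0.7 or 1.5 nM, doubling to 3 µM. The targets were designs transcribed by stalled E. coli RNA polymerase on Illumina sequencing-chip clusters, in 100 mM Tris-HCl pH 7.5, 80 mM KCl, 4 mM MgCl2, BSA, DTT, yeast tRNA and Tween-20. The apparent Kd is the median of filtered per-cluster binding-curve fits, with green signal normalised to red-channel RNA signal and control-cluster median Fmax.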

[1] = designed as: OFF switch for tryptophan, no ligand
[2] = ligand present: tryptophan, designed as: OFF switch for tryptophan
[3] = designed as: ON switch for tryptophan, no ligand
[4] = ligand present: tryptophan, designed as: ON switch for tryptophan

Sequence	apparent Kd [1]	apparent Kd [2]	apparent Kd [3]	apparent Kd [4]
UAUCGUCAGACGGCCGCCACUAGUACAUGAGGAUCACCCAUGUAGGUCCUAGAUUCCUCAUGAUCUAGGACCGGGUCUGACGAAU	39 nM	23 nM	–	–
AGGUACGGAAUCCUCAUGUAGUCGUACCAACGAGGACCGGUACGGCCGCCACUCGAAUAAACAUGAGGAUCACCCAUGUAAUAAU	–	–	34.4 nM	19.7 nM
AAACAUGAGGAUCACCCAUGUAUGUUAUUACGAGGACCGGUACGGCCGCCACUCGAUAGAGUAGAAGUAAAUUGUAAUUCAUGUU	14.3 nM	15.9 nM	–	–
GGUUACUCUACGGCCGCCACUGAAAAGUAAAUAUUAAUGUACAUGACAUGAGGAUCACCCAUGUACAGGACCGGGUAGUGUAACC	–	–	84.2 nM	21.5 nM
UUCUUUAAGUCGGCCGCCACUGAAACAUGAGGAUCACCCAUGUAAAUUUGGGAGUAGUUAUAUUACAGGACCGGGACUAUAGUAA	41.5 nM	83 nM	–	–
CUAGACUGUGCGGCCGCCACUGGCUCAUCCUGCAUUACAUGAGGAUCACCCAUGUUGCGGCCUCCCAGGACCGGGCAUAGUCUGC	–	–	329 nM	105 nM
AUUCAUGGAAACAUGACAUACAUAUCCGGUCGAGGACCGGUACGGCCGCCACUCGUUUGGAGGCACAUGAGGAUCACCCAUGUUA	–	–	23.9 nM	25.9 nM
UAGUUGUAGUCGGCCGCCACUGUGAGCAUGGUUAACAUGAGGAUCACCCAUGUCCCGUACUAUAACAGGACCGGGACGUAGUUGC	–	–	48.1 nM	22.9 nM
CACAGUGCGAAAUUGAAACCGCACGAUCCUCGAGGACCGGUACGGCCGCCACUCGCGCGGGUCGUACAUGAGGAUCACCCAUGUC	–	–	262 nM	371 nM
GUGCCGCAUUCACAUGAGGAUCACCCAUGUCGAGGACCGGUACGGCCGCCACUCGACGUGCUUACAGGUCCUUUAAGGCCCAAUA	92.8 nM	43.8 nM	–	–
GGCACAUAGUCGGCCGCCACUAGUGGGAAAUGGGAGAACAUGAGGAUCACCCAUGUAGCGUAGCCUAGGACCGGGACUAUGUGCC	160 nM	156 nM	–	–
GGAGUAGGAAACUAUUCCAAUCCUCGUGAACGAGGACCGGUACGGCCGCCACUCGAUAAAUAAAUACAUGAGGAUCACCCAUGUU	68.8 nM	118 nM	–	–
GGCACAUAGUCGGCCGCCACUAGAAUAAGAUGGAAUAACAUGAGGAUCACCCAUGUAAAAGGGACUAGGACCGGGACUAUGUGCC	13.7 nM	11.9 nM	–	–
GGUGUAAUUGACUCUUUGUUUUAUUUGUAACGAGGACCGGUACGGCCGCCACUCGAUAUUCACAUGAGGAUCACCCAUGUUAGCU	20.1 nM	20.4 nM	–	–
GAUUUAACAAAAGUUAGAUCAGUGGGUGAACGAGGACCGGUACGGCCGCCACUCGGACAUGAGGAUCACCCAUGUCCAUGUGAAA	17.8 nM	43.1 nM	–	–
ACGUUUUAGUCGGCCGCCACUGUUUUCAUGUUCAACAUGAGGAUCACCCAUGUACCUUUUUUUAUCAGGACCGGGACGUAAUAGA	–	–	68.5 nM	27.4 nM
AGCACGGUGAUGGUAGCCGGACGAUAAGUACGAGGACCGGUACGGCCGCCACUCGAAGUCCUACGACAUGAGGAUCACCCAUGUA	–	–	33.2 nM	37.9 nM
UCGUGCAGAGCGGCCGCCACUGUAUUGCGUGCGGAUGACGGAACAUGAGGAUCACCCAUGUUGUUUAGGACCGGGCUUGCCACCA	12.7 nM	13.9 nM	–	–
GGUUACUCUACGGCCGCCACUGUAAAGUAAAGAUACCUGUACAUGACAUGAGGAUCACCCAUGUACAGGACCGGGUAGUGUAACC	–	–	545 nM	232 nM
GCUACAUGAGGAUCACCCAUGUAUGCGAGCCGAGGACCGGUACGGCCGCCACUCGCUUAACAUGAGGAUCACCCAUGUUGCUCGG	–	–	40.9 nM	43.6 nM
UUCGUUGGCGAUCUGGGUUUACCAGAUCGGCGAGGACCGGUACGGCCGCCACUCGUGUUUUCUUUACAUGAGGAUCACCCAUGUU	–	–	19.2 nM	15.2 nM
CCAUCUACAUCGGCCGCCACUGAACCAAGGAGACAUGAGGAUCACCCAUGUAUGGGAAACCAUCAUAGGACCGGGAUGAUCUACC	–	–	113 nM	122 nM
